The values below come from ChEMBL document CHEMBL1154743, “A novel potent nicotinamide phosphoribosyltransferase inhibitor synthesized via click chemistry” (J Med Chem, 2010).

Calls of active or inactive are those of the source. The calls are words filed in the database; no cut-off is given here.

Assay [1] deals with SH-SY5Y. The assay can be described thus: Cytotoxicity against human SH-SY5Y cells assessed as cell viability after 48 hrs by MTT assay. Format: functional, cell-based. The gist of the method: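 SH-SY5Y cells incubated with compound for 48 h and viability measured by MTT. Values are mean ± SEM of 8-12 determinations.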
A general note: Formazan colour is commonly taken as a measure of viable cells.

Assay [2] has as its system SH-SY5Y. Nature of the assay: Cytotoxicity against human SH-SY5Y cells assessed as reduction of total cellular NAD(P) level at 1 uM relative to control. Format: functional. The arrangement: scale not given: the % may be the effect or the level left.
For assay [3], the system named is SH-SY5Y. The assay can be described thus: Cytotoxicity against human SH-SY5Y cells assessed as reduction of total cellular NAD(P) level at 300 nM relative to control. Format: functional. The arrangement: scale not given: the % may be the effect or the level left. In short, it runs like this:
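Total cellular NAD levels in SH-SY5Y cells screened at a single fixed concentration of 300 nM. Expressed relative to control, n = 10.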

The test system of assay [4] is SH-SY5Y. The assay can be described thus: Cytotoxicity against human SH-SY5Y cells assessed as cell viability after 48 hrs by MTT assay relative to control in presence of nicotinamide. Format: functional.
Assay [5] deals with SH-SY5Y. The assay can be described thus: Cytotoxicity against human SH-SY5Y cells assessed as reduction of total cellular NAD(P) level. Format: functional, cell-based.
The test system of assay [6] is SH-SY5Y. The assay can be described thus: Induction of autophagy in human SH-SY5Y cells assessed as LC3/phosphotidylethanolamine coupling after 40 hrs by Western blot analysis. Format: functional, cell-based. In short, it runs like this: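 Western blot of LC3-I and LC3-II, with tubulin as reference, in untreated and treated cells exposed to 10 nM compound. Six independent experiments were run, using two LC3 antibodies from different sources.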
(In general: Immunoblotting shows a protein as a band on a membrane.)

Usually IC50 stands for the midpoint of a concentration-inhibition curve. Regarding `O=C(CCCCCCCn1cc(-c2cccnc2)nn1)Nc1ccccc1Cc1ccccc1`, the IC50 in the assay on SH-SY5Y [1] is 72 nM. The figures for the Activity in the assay with SH-SY5Y [2] and in the assay on SH-SY5Y [3] were 30% and 75.2%, respectively.
With `O=C(CCCCCCCn1cc(-c2cccnc2)nn1)Nc1ccccc1Oc1ccccc1`, the half-inhibitory concentration (IC50) in the assay on SH-SY5Y [1] was found to be 37 nM. For the same compound, the results for the Activity with SH-SY5Y [2] and with SH-SY5Y [3] were 17.7% and 87.9%, respectively.
With `NC(=O)c1cccnc1` [NIACINAMIDE], the Activity in the assay with SH-SY5Y [4] came out at 31%.
Turning to `O=C(/C=C/c1cccnc1)NCCCCC1CCN(C(=O)c2ccccc2)CC1` [DAPORINAD], the IC50 in the assay with SH-SY5Y [1] stood at 1.7 nM; in the assay with SH-SY5Y [5], 0.5 nM. For the same compound, the outcome with SH-SY5Y [6] was Active.
For `O=C(CCCCCCCCn1cc(-c2cccnc2)nn1)Nc1ccccc1Oc1ccccc1`, the IC50 with SH-SY5Y [1] was 78 nM. Moreover, the Activity in the assay on SH-SY5Y [2] was found to be 22.6%; with SH-SY5Y [3] it was 79.5%.
For `O=C(CCCCCCCn1cc(-c2cccnc2)nn1)NCC(c1ccccc1)c1ccccc1`, the IC50 was 97 nM with SH-SY5Y [1] and 49.2 nM in the assay on SH-SY5Y [5]. Further, the Activity stood at 23% in the assay with SH-SY5Y [2] and 11% with SH-SY5Y [3].
With `O=C(CCCCCCCCn1cc(-c2cccnc2)nn1)Nc1ccccc1-c1ccccc1`, the figures for the 50% inhibitory concentration (IC50) in the assay on SH-SY5Y [1] and with SH-SY5Y [5] were 14.6 nM and 84.4 nM, respectively. Further, the Activity in the assay with SH-SY5Y [2] is given as 13%; in the assay on SH-SY5Y [3], 35.6%.
As to `O=C(CCCCCCn1cc(-c2cccnc2)nn1)Nc1ccccc1Cc1ccccc1`, the Activity in the assay on SH-SY5Y [2] was 28%; in the assay with SH-SY5Y [3], 86.1%.
Regarding `O=C(CCCCCCCn1cc(-c2cccnc2)nn1)n1c2ccccc2c2ccccc21`, the IC50 in the assay on SH-SY5Y [1] was determined as 37.4 nM; in the assay with SH-SY5Y [5], 17.1 nM. In the assay with SH-SY5Y [3], the Activity was determined as 12%.
With `O=C(CCCCCCn1cc(-c2cccnc2)nn1)Nc1ccccc1Oc1ccccc1`, the IC50 in the assay on SH-SY5Y [1] was 120 nM. In addition, the Activity in the assay with SH-SY5Y [2] amounted to 24.7%; with SH-SY5Y [3], 81.3%.
Turning to `O=C(CCCCCCCCn1cc(-c2cccnc2)nn1)NCC(c1ccccc1)c1ccccc1`, the IC50 in the assay with SH-SY5Y [1] is 157 nM. Further, the Activity was found to be 32.3% in the assay on SH-SY5Y [2] and 77.3% in the assay on SH-SY5Y [3].
In the case of `COc1ccccc1NC(=O)CCCCCCn1cc(-c2cccnc2)nn1`, the Activity in the assay with SH-SY5Y [3] is recorded as 87.9%.
As for `O=C(CCCCCCn1cc(-c2cccnc2)nn1)NCC(c1ccccc1)c1ccccc1`, the Activity was found to be 16.8% in the assay on SH-SY5Y [2] and 83.8% in the assay with SH-SY5Y [3].
Regarding `O=C(CCCCCCCCn1cc(-c2cccnc2)nn1)Nc1ccccc1Cc1ccccc1`, in the assay with SH-SY5Y [1], the IC50 was 82 nM. In addition, the Activity is 13.1% in the assay with SH-SY5Y [2] and 74.7% in the assay with SH-SY5Y [3].
The corresponding values for `O=C(CCCCCCn1cc(-c2cccnc2)nn1)Nc1ccccc1-c1ccccc1` are 56 nM, 26.2% and 88.2%.
Turning to `O=C(CCCCCCn1cc(-c2cccnc2)nn1)Nc1ccccc1Cl`, the IC50 in the assay with SH-SY5Y [1] was 205 nM. Also, the Activity with SH-SY5Y [3] came to 79.5%.
As to `O=C(CCCCCCCn1cc(-c2cccnc2)nn1)Oc1ccccc1-c1ccccc1`, in the assay on SH-SY5Y [3], the Activity stood at 74.7%.
For `N#CCCCc1cn(-c2ccncc2)nn1`, the Activity is recorded as 31% in the assay with SH-SY5Y [2] and 87.8% in the assay with SH-SY5Y [3].
